AHR act – activates the human aryl hydrocarbon receptor. P35869. AHR-responsive luciferase reporter cells, luminescence. activation, % at 5 µM. 320,000 tested, 2.5% active; in the data active means activation above about 47%
SR-BI DiI-HDL act – activators of SR-BI mediated HDL lipid uptake. CHO ldlA[mSR-BI] cells, DiI-HDL uptake fluorescence, 3 h; 100 = double the neutral-control signal. 320,000 tested, 0.096% active. AID 504775. activation, % at 12.5 µM;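 active means mean replicate activation of at least 60% and every replicate at or above 60%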
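Assay system: LDL receptor-deficient CHO ldlA cells overexpressing murine SR-BI / Medium: BSA-supplemented, HEPES-buffered Ham's F12, pH 7.4 / Probe or stimulus: DiI-labelled HDL at 10 µg/mL final / Timing: compound with DiI-HDL co-incubation, 3 h at 37 °C / Technique: bottom-read cell fluorescence after medium removal, ex 550/em 595 nm / Measure: HDL uptake via cellular fluorescence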
Hep lipid drop – modulators of hepatic lipid droplet formation | AML12 mouse hepatocytes, oleate lipid droplets, BODIPY imaging | inhibition, % at 6.5 µM | 240,000 tested, 0.4% active | AID 1656;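 active means lipid droplet intensity inhibited by at least 50%, with more than 500 cells counted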
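material = mouse AML12 hepatocyte cell line, fixed after treatment | also added = 100 µM oleic acid challenge | doses = compound at 6.5 µM only | schedule = overnight exposure | technique = Image-based BODIPY and DAPI two-channel analysis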
SMARCA2 activ – activators of SMARCA2 function; MG213 cells, MMTV-luciferase reporter, dexamethasone, overnight; activation, % at 9.1 µM; 370,000 tested, 1% active; in the data active means activation above about 7.8%
SR-BI DiI inh – blocks mouse SR-BI lipid uptake from DiI-HDL. Q61009. ldlA[mSR-BI] CHO cells, DiI-HDL uptake fluorescence, 3 h. inhibition, % at 12.5 µM. 320,000 tested, 0.96% active. AID 488896;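 active means mean replicate inhibition of at least 70% and a set share of replicates each scoring 70 or more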
CR mimetic SO – caloric restriction mimetics inhibiting age-related superoxide in yeast; superoxide response (% of plate mean), % at 10 µM; 330,000 tested, 0.18% active; S. cerevisiae aged cells, superoxide DHE fluorescence; stronger effect = lower value;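 active means superoxide response under a set limit, about three screen SD below normal, cut at about 65% in these data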;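 further: yeast aged for seven days with compound at 30 °C before DHE staining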
SMARCA2 conf – confirmation of SMARCA2 (BRM) function activators; AID 652260; 3,500 tested, 30% active; activation, % at 9.1 µM; shares compounds with SMARCA2 activ; MG213 cells, MMTV-luciferase with dexamethasone, luminescence, overnight; MG213 cells expressing E1A, Rb sequestered; DMSO wells 0%, reference activator 100%;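 active means activation above its plate's cutoff, the mean activation of tested wells plus 3 SD, cut at about 7.9% in these data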
VP16 Luc act – activates GAL4-VP16 luciferase, flagging SMARCA2 activator hits | 3,500 tested, 41% active | AID 686939 | shares compounds with SMARCA2 activ | activation, % at 9.1 µM | HEK293 GAL4-VP16 pG5luc reporter, luciferase luminescence; scaled: DMSO wells 0%, SAHA wells 100%;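 active means activation above the solvent-only control well mean plus 3 SD, averaged across control plates, cut at about 5.2% in these data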
Hits are given with their value; i = inactive; nt = no result shown. A selection: hits, their analogues and other compounds. The true share with any hit is near 4.3%.

SMILES	AHR act	SR-BI DiI-HDL act	Hep lipid drop	SMARCA2 activ	SR-BI DiI inh	CR mimetic SO	SMARCA2 conf	VP16 Luc act
CC(=O)Nc1nnc(Cc2ccccc2)s1	i	i	nt	13	i	i	i	i
C#CCNC(=O)C[C@@H]1C(=O)N2CCCC3=C2[C@@]1(C(=O)OC)CCCC3	nt	nt	nt	i	nt	nt	nt	nt
COC(=O)[C@]12C[C@H](CC(=O)NCc3ccc(OC)c(OC)c3)C(=O)N(CCC3=CCCCC3)C1=C[C@H](C(C)(C)C)O[C@@H]2C	nt	nt	nt	i	nt	nt	nt	nt
Cc1csc2ncc(C(=O)Nc3ccccc3Cl)c(=O)n12	i	i	i	i	i	i	nt	nt
O=C(COC(=O)c1cc[n+]([O-])cc1)Nc1ccccc1Cl	i	i	i	11	i	i	i	i
COCC1CCN(Cc2nc(-c3cccs3)no2)C1 (stereo unspecified)	i	i	i	13	i	i	i	6.0
c1coc(-c2nnc(NC3=NCCC3)o2)c1	i	i	i	8.8	i	i	i	5.4
COc1cc(/C=C/C(=O)c2cccc([N+](=O)[O-])c2)cc(OC)c1OC	i	i	i	i	i	i	nt	nt
COc1ccc(NC(=O)C/C(C)=N/NC(=O)c2ccccn2)c(OC)c1	i	i	i	10.0	i	i	i	5.8
Cc1n[nH]c(=S)n1/N=C/c1cccc(OCc2ccccc2)c1	i	i	i	8.6	i	i	i	i
COc1ccccc1Nc1nc(-c2sc(NC(=O)c3cccc(Cl)c3)nc2C)cs1	i	nt	nt	nt	nt	i	nt	nt
O=S1(=O)CC2c3ccc(F)cc3CN2CN1C1CCCC1 (stereo unspecified)	nt	nt	nt	i	nt	nt	nt	nt
COc1ccc(NC(=O)CSc2nnc(-c3n[nH]c4c3CCC4)n2N)cc1OC	nt	nt	nt	i	nt	nt	nt	nt
O=C(OCc1cn(Cc2cccc(F)c2)nn1)N1CCOCC1	nt	nt	nt	i	nt	nt	nt	nt
CCOC(=O)c1cccc(NC(=S)NCc2ccc(C)cc2)c1	i	i	i	8.0	i	i	i	i
CC(=O)c1cccc(NC(=O)C2C3C=CC(C3)C2C(=O)O)c1 (stereo unspecified)	i	i	i	i	i	i	nt	nt
Cc1c(NCc2cc(Cl)cc(Cl)c2O)c(=O)n(-c2ccccc2)n1C	i	i	i	i	i	i	nt	nt
CCCCN(C)C(=O)c1oc(=O)c2ccccc2c1-c1ccc(C)cc1	nt	nt	nt	i	nt	nt	nt	nt
CCOc1c(Br)cc(/C=C(\C#N)C(=O)NC2CC2)cc1OC	i	i	i	i	i	i	nt	nt
FC(F)(F)c1ccccc1Cc1c(-c2cccc(Cl)c2)nc2c3ccccc3ccn12	nt	nt	nt	8.2	nt	nt	i	i
CC(C)C[C@H]1COc2cccc(N3CCSCC3)c2S(=O)(=O)N1C	nt	nt	nt	i	nt	nt	nt	nt
CCCS(=O)(=O)NC(=O)C1(C)CCN(C(=O)c2nc(C)oc2C)C1 (stereo unspecified)	nt	nt	nt	8.0	nt	nt	i	i
N/C(=N\N=C\c1ccc([N+](=O)[O-])cc1)c1nonc1N	i	i	nt	14	i	i	i	9.1
CN(C(=O)c1ccco1)c1nc(-c2ccc(F)cc2)cs1	i	i	i	9.3	i	i	8.0	7.6
C(=N\Nc1nc2ccccc2[nH]1)/c1ccc2c(c1)OCO2	nt	i	i	i	i	nt	nt	nt
SMILES	AHR act	SR-BI DiI-HDL act	Hep lipid drop	SMARCA2 activ	SR-BI DiI inh	CR mimetic SO	SMARCA2 conf	VP16 Luc act
Cc1nnc(N/N=C\c2ccc(-c3cccc(C(=O)O)c3)o2)n1N	i	i	i	9.1	i	i	i	i
CCNC(=O)NC(=O)C(C)OC(=O)c1ccc(SC)cc1OC (stereo unspecified)	i	i	i	i	i	i	nt	nt
COc1ccc(C(=O)OCCc2ccc(O)cc2)cc1	i	i	i	9.2	i	i	8.6	12
CC(C)NC(=O)C1(C#N)C=C1c1ccccc1 (stereo unspecified)	nt	nt	nt	9.4	nt	nt	i	i
Cc1cc(C)c(CN2CCN(C(=O)Cn3cc(C)c(=O)[nH]c3=O)CC2)c(C)c1	nt	nt	nt	i	nt	nt	nt	nt
C/C(Cc1ccccc1)=N\NC(=O)c1ccccn1	nt	i	i	i	i	i	nt	nt
Cc1ccc(NC(=O)c2cc(C)on2)cc1	i	i	nt	8.7	i	i	i	18
CCCCNC(=O)C[C@H]1C[C@@]2(C(=O)OC)C(=C[C@H](C3CCCC3)O[C@@H]2C)N(CCc2ccc(OC)c(OC)c2)C1=O	nt	nt	nt	i	nt	nt	nt	nt
COC[C@H]1CCCN1c1ccc2c(c1)OCCCN(C1CC1)S2(=O)=O	nt	nt	nt	i	nt	nt	nt	nt
CS(=O)(=O)N(CC(=O)N1CCCCCC1)c1ccc2c(c1)OCCO2	i	i	i	8.0	i	i	i	i
COc1ccccc1OCc1nc2ccccc2n1C	i	i	i	10	i	i	12	7.5
CC(=O)NC(CC(=O)NC1CCCc2ccccc21)c1ccccc1 (stereo unspecified)	i	nt	i	8.0	nt	i	i	i
CN1CCN(S(=O)(=O)c2ccc(NC(=O)c3ccc(Br)o3)cc2)CC1	i	i	nt	8.2	i	i	i	i
CCc1ccc(Cn2c(=O)n(Cc3ccc(C(=O)NCCCOC)cc3)c(=O)c3ccccc32)cc1	nt	nt	nt	i	nt	nt	nt	nt
Cc1cc(C)c2nc3nc(C)c(C)cc3c(N)c2c1	nt	i	i	17	i	nt	50	i
CC(=O)Nc1ccc(NCN2C(=O)[C@@H]3[C@H]4CC[C@H](C4)[C@@H]3C2=O)cc1	i	i	i	8.9	i	i	i	i
O=S(=O)(Nc1cccc2ncccc12)c1cccs1	i	i	i	nt	i	i	nt	nt
Cc1cccc(/N=C/c2sc3ccccc3c2O)n1	i	nt	i	i	nt	i	nt	nt
COc1ccc(CCNCCC(=O)Nc2c(C)cc(C)cc2C)cc1OC	i	i	i	9.0	i	i	i	i
CCN1CCCC1CNC(=O)Cn1nc(C)n2c(cc3cc(F)ccc32)c1=O (stereo unspecified)	i	i	i	i	i	i	nt	nt
CCOC(=O)Cn1nc(NC(=O)c2ccc(C(=O)OC)cc2)cc1C	i	i	i	11	i	i	9.4	i
COc1ccc(/C=N\NC(=O)c2ccccc2Br)cc1COc1ccccc1	i	i	i	i	i	i	nt	nt
COc1ccc(OCc2ccc(/C=N\NC(=O)c3sccc3C)o2)cc1	nt	i	i	8.5	i	i	9.4	i
Clc1ccc(-n2c(SCc3cccc4ccccc34)nnc2-c2ccco2)cc1	nt	nt	nt	i	nt	nt	nt	nt

Screening data deposited in PubChem BioAssay by several laboratories.
